Reference: ChEMBL document CHEMBL1152814, “Novel cyano- and amidinobenzothiazole derivatives: synthesis, antitumor evaluation, and X-ray and quantitative structure-activity relationship (QSAR) analysis” (J Med Chem, 2009)
Calls of active or inactive are those of the source. No cut-off for these calls is given here.

Tests used:
[1] = Antiproliferative activity against human WI38 cells after 72 hrs by MTT assay; assay type: cell-based; details: WI-38, 72 h
Outline: (§1)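 Monolayers in DMEM with 10% FBS, 2 mM L-glutamine, penicillin/streptomycin, 37 °C, 5% CO2. Seeded at 3 × 10³ to 6 × 10³ cells/well on day 0. Agents added the next day in five 10-fold dilutions (10^-8–10^-4 mol/L), with a DMSO solvent control (max 0.25%). MTT read at 570 nm after 72 h. Quadruplicate points, three experiments. IC50 is the concentration giving 50% growth inhibition.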

SW-620 = test: Antiproliferative activity against human SW620 cells after 72 hrs by MTT assay; assay type: functional, cell-based; details: SW-620, 72 h; outline: as §1
HeLa = test: Antiproliferative activity against human HeLa cells after 72 hrs by MTT assay; assay type: functional, cell-based; outline: as §1
MCF7 = test: Antiproliferative activity against human MCF7 cells after 72 hrs by MTT assay; assay type: functional, cell-based; details: MCF7, 72 h; outline: as §1
MIA PaCa-2 = test: Antiproliferative activity against human MIAPaCa2 cells after 72 hrs by MTT assay; assay type: functional, cell-based; details: MIA PaCa-2, 72 h; outline: as §1
HEp-2 = test: Antiproliferative activity against human Hep2 cells after 72 hrs by MTT assay; assay type: functional, cell-based; details: HEp-2, 72 h; outline: as §1
NCI-H460 [2] = test: Induction of apoptosis in human H460 cells assessed as viable cells at 10 uM after 48 hrs using annexin V staining by FACS; assay type: functional; details: NCI-H460, 48 h, read-out: Activity
Outline: (§2)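 H 460 cells seeded at 2 × 10⁵/well and exposed for 48 h (5, 10 or 50 µM) against a vehicle control. Floating and attached cells were pooled and washed in binding buffer (10 mM HEPES, 140 mM NaCl, 2.5 mM CaCl2, pH 7.4). They were stained 20 min with annexin V Alexa Fluor 488 and 1 µg/mL 7-AAD, then read by flow cytometry. Quadrants: viable, early apoptotic, late apoptotic.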

NCI-H460 [3] = test: Antiproliferative activity against human H460 cells after 72 hrs by MTT assay; assay type: functional, cell-based; details: NCI-H460, 72 h; outline: as §1
NCI-H460 [4] = test: Induction of apoptosis in human H460 cells assessed as early apoptotic cells after 48 hrs using annexin V staining by FACS; assay type: functional, cell-based; outline: as §2
NCI-H460 [5] = test: Cell cycle arrest in human H460 cells assessed as reduction of percentage of cells in S phase at 5 to 50 uM after 24 hrs using propidium iodide staining by FACS; assay type: functional, cell-based
Outline: (§3)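 H 460 cells seeded at 2 × 10⁵/well and treated after overnight incubation with 5, 10 or 50 µM for 24 or 48 h. Attached and floating cells were pooled, fixed in 70% ethanol, treated with 0.2 µg/µL RNase A (37 °C, 15 min) and stained with 50 µg/mL propidium iodide. Flow cytometry counted 20000 events, in duplicate across two independent experiments.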

NCI-H460 [6] = test: Induction of apoptosis in human H460 cells assessed as late apoptotic cells after 48 hrs using annexin V staining by FACS; assay type: functional, cell-based; outline: as §2
NCI-H460 [7] = test: Induction of apoptosis in human H460 cells assessed as late apoptotic cells at 10 uM after 48 hrs using annexin V staining by FACS; assay type: functional; outline: as §2
NCI-H460 [8] = test: Induction of apoptosis in human H460 cells assessed as early apoptotic cells at 10 uM after 48 hrs using annexin V staining by FACS; assay type: functional; outline: as §2
NCI-H460 [9] = test: Induction of apoptosis in human H460 cells assessed as viable cells after 48 hrs using annexin V staining by FACS; assay type: functional, cell-based; outline: as §2
NCI-H460 [10] = test: Cell cycle arrest in human H460 cells assessed as reduction of percentage of cells in S phase at 5 to 50 uM after 48 hrs using propidium iodide staining by FACS; assay type: functional, cell-based; outline: as §3
NCI-H460 [11] = test: Cell cycle arrest in human H460 cells assessed as induction of G1 phase delay at 50 uM after 24 hrs using propidium iodide staining by FACS; assay type: functional, cell-based; outline: as §3
NCI-H460 [12] = test: Cell cycle arrest in human H460 cells assessed as induction of G2 phase delay at 50 uM after 48 hrs using propidium iodide staining by FACS; assay type: functional, cell-based; outline: as §3
NCI-H460 [13] = test: Cell cycle arrest in human H460 cells assessed as induction of G1 phase delay at 50 uM after 48 hrs using propidium iodide staining by FACS; assay type: functional, cell-based; outline: as §3
NCI-H460 [14] = test: Cell cycle arrest in human H460 cells assessed as increase in percentage of cells in G1 phase at 10 uM after 48 hrs using propidium iodide staining by FACS; assay type: functional, cell-based; outline: as §3
NCI-H460 [15] = test: Cell cycle arrest in human H460 cells assessed as increase in percentage of cells in G1 phase at 10 uM after 24 hrs using propidium iodide staining by FACS; assay type: functional, cell-based; outline: as §3
NCI-H460 [16] = test: Cell cycle arrest in human H460 cells assessed as induction of G2 phase delay at 50 uM after 24 hrs using propidium iodide staining by FACS; assay type: functional, cell-based; outline: as §3
NCI-H460 [17] = test: Induction of apoptosis in human H460 cells assessed as early apoptotic cells at 50 uM after 48 hrs using annexin V staining by FACS; assay type: functional; outline: as §2
NCI-H460 [18] = test: Induction of apoptosis in human H460 cells assessed as late apoptotic cells at 50 uM after 48 hrs using annexin V staining by FACS; assay type: functional; outline: as §2
NCI-H460 [19] = test: Induction of apoptosis in human H460 cells assessed as viable cells at 50 uM after 48 hrs using annexin V staining by FACS; assay type: functional; details: NCI-H460, 48 h, read-out: Activity; outline: as §2
NCI-H460 [20] = test: Cell cycle arrest in human H460 cells assessed as reduction of percentage of cells in S phase at 50 uM after 48 hrs using propidium iodide staining by FACS; assay type: functional, cell-based; outline: as §3
NCI-H460 [21] = test: Cell cycle arrest in human H460 cells assessed as reduction of percentage of cells in S phase at 50 uM after 24 hrs using propidium iodide staining by FACS; assay type: functional, cell-based; outline: as §3

N#Cc1ccc(Nc2nc3ccc(C#N)cc3s2)cc1
IC50 [1]: > 10 µM | IC50 (SW-620): > 10 µM | IC50 (HeLa): > 10 µM | IC50 (MCF7): > 10 µM | IC50 (MIA PaCa-2): > 10 µM | IC50 (HEp-2): > 10 µM

Cc1ccnc(Nc2nc3ccc(C#N)cc3s2)c1
IC50 [1]: ≥ 10 µM | IC50 (SW-620): 4 µM | IC50 (HeLa): 3 µM | IC50 (MCF7): > 10 µM | IC50 (MIA PaCa-2): 4 µM | IC50 (HEp-2): 7 µM

Cc1ccc(Nc2nc3ccc(C4=NCCN4)cc3s2)nc1.Cl.Cl
IC50 [1]: 6 µM | viability at 10 µM (NCI-H460 [2]): 89% | IC50 (SW-620): 1 µM | IC50 (NCI-H460 [3]): 2 µM | IC50 (HeLa): 2 µM | Activity (NCI-H460 [4]): Dose-dependent effect | IC50 (MCF7): 2 µM | Activity (NCI-H460 [5]): Active | Activity (NCI-H460 [6]): Dose-dependent effect | Activity (NCI-H460 [7]): 2.3% | Activity (NCI-H460 [8]): 6.98% | IC50 (MIA PaCa-2): 2 µM | Activity (NCI-H460 [9]): Dose-dependent effect | Activity (NCI-H460 [10]): Active

N#Cc1ccc2nc(Nc3ccc(Cl)cn3)sc2c1
IC50 [1]: > 10 µM | IC50 (SW-620): ≥ 10 µM | IC50 (HeLa): > 10 µM | IC50 (MCF7): 10 µM | IC50 (MIA PaCa-2): 6 µM | IC50 (HEp-2): > 10 µM

Cc1ccc(Nc2nc3ccc(C#N)cc3s2)nc1
IC50 [1]: 4 µM | IC50 (SW-620): > 10 µM | IC50 (HeLa): 9 µM | IC50 (MCF7): > 10 µM | IC50 (MIA PaCa-2): 5 µM | IC50 (HEp-2): > 10 µM

CC(C)NC(=N)c1ccc2nc(Nc3ncccn3)sc2c1
IC50 [1]: 75 µM | IC50 (SW-620): 15 µM | IC50 (NCI-H460 [3]): 5 µM | IC50 (HeLa): 7 µM | IC50 (MCF7): 13 µM | IC50 (MIA PaCa-2): 11 µM

Cc1cccnc1Nc1nc2ccc(C(=N)NC(C)C)cc2s1
IC50 [1]: 14 µM | IC50 (SW-620): 5 µM | IC50 (NCI-H460 [3]): 2 µM | IC50 (HeLa): 5 µM | IC50 (MCF7): 2 µM | IC50 (MIA PaCa-2): 3 µM

CC(C)NC(=N)c1ccc(C(=O)Nc2nc3ccccc3s2)cc1
IC50 [1]: 16 µM | IC50 (SW-620): 17 µM | IC50 (NCI-H460 [3]): 16 µM | IC50 (HeLa): 9 µM | IC50 (MCF7): 13 µM | IC50 (MIA PaCa-2): 17 µM

Cc1ccc(Nc2nc3ccc(C(=N)NC(C)C)cc3s2)nc1.Cl.Cl
Activity (NCI-H460 [11]): Active | IC50 [1]: 31 µM | IC50 (SW-620): 12 µM | Activity (NCI-H460 [12]): Active | Activity (NCI-H460 [13]): Active | IC50 (NCI-H460 [3]): 15 µM | Activity (NCI-H460 [14]): inactive | Activity (NCI-H460 [15]): inactive | IC50 (HeLa): 12 µM | Activity (NCI-H460 [16]): Active | Activity (NCI-H460 [4]): Dose-dependent effect | IC50 (MCF7): 8 µM | Activity (NCI-H460 [17]): 13.58% | Activity (NCI-H460 [18]): 2.39% | Activity (NCI-H460 [5]): Active | viability at 50 µM (NCI-H460 [19]): 83.2% | Activity (NCI-H460 [6]): Dose-dependent effect | IC50 (MIA PaCa-2): 14 µM | Activity (NCI-H460 [9]): Dose-dependent effect | Activity (NCI-H460 [10]): Active | Activity (NCI-H460 [20]): Active | Activity (NCI-H460 [21]): Active

Cc1cccc(Nc2nc3ccc(C#N)cc3s2)n1
IC50 [1]: > 10 µM | IC50 (SW-620): 4 µM | IC50 (HeLa): 8 µM | IC50 (MCF7): 8 µM | IC50 (MIA PaCa-2): 6 µM | IC50 (HEp-2): > 10 µM

CC(C)NC(=N)c1ccc2nc(Nc3ccc(Cl)cn3)sc2c1
IC50 [1]: 17 µM | IC50 (SW-620): 13 µM | IC50 (NCI-H460 [3]): 15 µM | IC50 (HeLa): 9 µM | IC50 (MCF7): 5 µM | IC50 (MIA PaCa-2): 12 µM

N#Cc1ccc2nc(Nc3ncccn3)sc2c1
IC50 [1]: ≥ 10 µM | IC50 (SW-620): 9 µM | IC50 (HeLa): 5 µM | IC50 (MCF7): 7 µM | IC50 (MIA PaCa-2): 3 µM | IC50 (HEp-2): 5 µM
